The values that follow come from ChEMBL document CHEMBL3352556, “Neural cell activation by phenolic compounds from the Siberian larch (Larix sibirica)” (J Nat Prod, 2014).

A short description of series [1]: Cytotoxicity against C57BL/6J mouse primary cerebellar neurons assessed as reduction in cell viability at 1 uM after 24 hrs by microscopy.
The species entered for series [2] is Mus musculus. Description: Induction of neurite outgrowth in C57BL/6J mouse motoneurons at 1 to 200 nM after 24 hrs by microscopy. It counts as functional. A digest of the protocol:
(§1)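 Motoneurons came from spinal cords of E14.5 mice, were seeded at 1.25 × 10^4 cells/well on poly-L-ornithine and cultured serum-free. Compound was added 1 h after seeding (0.1% DMSO final; DMSO control) and cells were fixed at 24 h. Neurite length was measured microscopically. Duplicates, ≥100 cells per treatment, 3 independent experiments, mean ± SEM.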

Series [3] is filed under the species Mus musculus. The experiment in a line: Induction of neurite outgrowth in C57BL/6J mouse motoneurons at 500 nM after 24 hrs by microscopy. It counts as functional. The essentials:
as §1

A short description of series [4]: Induction of migration of C57BL/6J mouse cerebellar primary neuron at 100 nM after 48 hrs by microscopy relative to DMSO-treated control. The format is functional.
Series [5] in a line: Induction of migration of C57BL/6J mouse cerebellar primary neuron assessed as cell population migrating to 1- 150 um at 100 nM after 48 hrs by microscopy (reference value: 72 %). It counts as functional.
Series [6] is described as follows: Induction of migration of C57BL/6J mouse cerebellar primary neuron assessed as cell population migrating to 151- 300 um at 100 nM after 48 hrs by microscopy (reference value: 25 %). It counts as functional.
A short description of series [7]: Induction of migration of C57BL/6J mouse cerebellar primary neuron assessed as cell population migrating to >301 um at 100 nM after 48 hrs by microscopy (reference value: 3 %). It counts as functional.
The subject of series [8] is Schwann. The experiment in a line: Stimulation of process formation/elongation of C57BL/6J mouse Schwann cells after 24 hrs by microscopy. The format is functional, cell-based. The essentials:
(§2)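 Schwann cells from dorsal root ganglia of 6- to 8-day-old mice were seeded at 1.25 × 10^4 cells/well on PLL and cultured serum-free. Compound (0.1% DMSO final; DMSO control) was added 1 h after seeding and cells were fixed at 24 h. Process length was measured microscopically. Duplicates, ≥100 cells per treatment, 3 independent experiments, mean ± SEM.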

Series [9] in a line: Stimulation of process formation/elongation of C57BL/6J mouse Schwann cells at 100 pM to 100 nM after 24 hrs by microscopy relative to DMSO-treated control. The format is functional. A digest of the protocol:
as §2

Series [10] relates to Schwann. The experiment in a line: Stimulation of process formation/elongation of C57BL/6J mouse Schwann cells at 1 uM after 24 hrs by microscopy. The format is functional, cell-based. The essentials:
as §2

The nature of series [11]: Cytotoxicity against C57BL/6J mouse Schwann cells at 1 uM after 24 hrs by microscopy. It counts as cell-based.
Another series deals with Astrocyte. The experiment in a line: Reduction in migration of C57BL/6J mouse brain astrocytes assessed as distance of migration at 100 nM after 8 to 48 hrs by scratch injury assay (reference value: 700 um). The format is functional.
The species entered for series [12] is Mus musculus. Description: Induction of neurite outgrowth in C57BL/6J mouse primary cerebellar neurons after 24 hrs by microscopy. It counts as functional. A digest of the protocol:
(§3)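 Cerebellar granule neurons from 6- to 8-day-old mice were plated at 2.5 × 10^4 cells/well on PLL in defined serum-free medium. Compound (100 pM–1 μM; 0.1% DMSO final, DMSO control) was added 1 h post-seeding and cells were fixed at 24 h. Neurite length was measured by microscopy. Duplicates, ≥100 cells per treatment, 3 independent experiments, mean ± SEM.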

Series [13] is described as follows: Induction of neurite outgrowth in C57BL/6J mouse primary cerebellar neurons at 100 nM after 24 hrs by microscopy relative to DMSO-treated control. It counts as functional. The essentials:
as §3

Series [14] is described as follows: Induction of neurite outgrowth in C57BL/6J mouse dorsal root ganglion neurons at 100 nM after 24 hrs by microscopy relative to DMSO-treated control. The format is functional, DRG neuron. The essentials:
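Dorsal root ganglion neurons from 6- to 8-day-old mice were seeded at 1.25 × 10^4 cells/well on PLL in serum-free culture. 100 nM compound (0.1% DMSO final) was added 1 h after seeding. Cells were fixed after 24 h and neurite length was measured by microscopy versus DMSO control. Duplicates, ≥100 cells per treatment, 3 independent experiments, mean ± SEM.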

The source made the active and inactive calls. No cut-off for these calls is given here.

For the compound `COc1cc([C@H]2c3cc(O)c(OC)cc3C[C@@H](CO)[C@@H]2CO)ccc1O` [ISOLARICIRESINOL], the Activity result is “Non-toxic” in series [1]; 68% in series [5]; 24% in series [6]; 8% in [7]; “Dose-dependent effect” in the series with Schwann [8]; “Non-toxic” in series [11]. For the same compound, the results for the Activity in the series with Astrocyte and in the series filed under Mus musculus [12] were 500 µm and “Dose-dependent effect”, respectively. In the series filed under Mus musculus [2], the result was Active. In addition, the result in the series filed under Mus musculus [3] and with Schwann [10] was inactive. For the same compound, the results for the “fold change (FC)” value in series [4], in [9] and in [13] were 1.2, 1.8 and 1.6, respectively.

As to `COc1cc(C[C@@H](CO)[C@H](CO)Cc2ccc(O)c(OC)c2)ccc1O` [(+)-SECOISOLARICIRESINOL], the Activity result is “Non-toxic” in series [1]; 65% in series [5]; 27% in series [6]; 8% in [7]; “Dose-dependent effect” in the series on Schwann [8]; “Non-toxic” in series [11]. Moreover, the Activity in the series on Astrocyte is 500 µm; in the series listed under Mus musculus [12], “Dose-dependent effect”. Besides, the outcome in the series filed under Mus musculus [2] was Active. For the same compound, the outcome in the series filed under Mus musculus [3] and with Schwann [10] was inactive. Also, the “fold change (FC)” value in [4] is listed as 1.2; in [9], 1.8; in series [13], 1.6.

In the case of `O=C1c2c(O)cc(O)cc2O[C@H](c2ccc(O)c(O)c2)[C@H]1O` [(+)-TAXIFOLIN], the Activity result in series [1] was “Non-toxic”; in series [5], 59%; in series [6] it was 29%; in series [7], 12%; in the series with Schwann [8] it was “Dose-dependent effect”; in series [11], “Non-toxic”. In addition, the Activity in the series with Astrocyte was 500 µm; in the series filed under Mus musculus [12] it was “Dose-dependent effect”. The result in the series filed under Mus musculus [2] was Active. Besides, the result in the series listed under Mus musculus [3] and in the series on Schwann [10] was inactive. Also, the fold change (FC) came to 1.7 in series [14], 1.4 in series [4], 1.9 in series [9] and 1.6 in [13].
